Apaf-1 inh = human Apaf-1 inhibition; inhibition, % at 20 µM; AID 489030; hit rate 0.71% among 330,000; reconstituted apoptosome caspase-3 activity, DEVD-Rh110 fluorescence; O14727; active = inhibition of at least 40% at 20 µM;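 note: plate controls were DMSO wells for no effect and DEVD-CHO caspase inhibitor wells for full effect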
Target sequence (O14727 whole entry, looked up): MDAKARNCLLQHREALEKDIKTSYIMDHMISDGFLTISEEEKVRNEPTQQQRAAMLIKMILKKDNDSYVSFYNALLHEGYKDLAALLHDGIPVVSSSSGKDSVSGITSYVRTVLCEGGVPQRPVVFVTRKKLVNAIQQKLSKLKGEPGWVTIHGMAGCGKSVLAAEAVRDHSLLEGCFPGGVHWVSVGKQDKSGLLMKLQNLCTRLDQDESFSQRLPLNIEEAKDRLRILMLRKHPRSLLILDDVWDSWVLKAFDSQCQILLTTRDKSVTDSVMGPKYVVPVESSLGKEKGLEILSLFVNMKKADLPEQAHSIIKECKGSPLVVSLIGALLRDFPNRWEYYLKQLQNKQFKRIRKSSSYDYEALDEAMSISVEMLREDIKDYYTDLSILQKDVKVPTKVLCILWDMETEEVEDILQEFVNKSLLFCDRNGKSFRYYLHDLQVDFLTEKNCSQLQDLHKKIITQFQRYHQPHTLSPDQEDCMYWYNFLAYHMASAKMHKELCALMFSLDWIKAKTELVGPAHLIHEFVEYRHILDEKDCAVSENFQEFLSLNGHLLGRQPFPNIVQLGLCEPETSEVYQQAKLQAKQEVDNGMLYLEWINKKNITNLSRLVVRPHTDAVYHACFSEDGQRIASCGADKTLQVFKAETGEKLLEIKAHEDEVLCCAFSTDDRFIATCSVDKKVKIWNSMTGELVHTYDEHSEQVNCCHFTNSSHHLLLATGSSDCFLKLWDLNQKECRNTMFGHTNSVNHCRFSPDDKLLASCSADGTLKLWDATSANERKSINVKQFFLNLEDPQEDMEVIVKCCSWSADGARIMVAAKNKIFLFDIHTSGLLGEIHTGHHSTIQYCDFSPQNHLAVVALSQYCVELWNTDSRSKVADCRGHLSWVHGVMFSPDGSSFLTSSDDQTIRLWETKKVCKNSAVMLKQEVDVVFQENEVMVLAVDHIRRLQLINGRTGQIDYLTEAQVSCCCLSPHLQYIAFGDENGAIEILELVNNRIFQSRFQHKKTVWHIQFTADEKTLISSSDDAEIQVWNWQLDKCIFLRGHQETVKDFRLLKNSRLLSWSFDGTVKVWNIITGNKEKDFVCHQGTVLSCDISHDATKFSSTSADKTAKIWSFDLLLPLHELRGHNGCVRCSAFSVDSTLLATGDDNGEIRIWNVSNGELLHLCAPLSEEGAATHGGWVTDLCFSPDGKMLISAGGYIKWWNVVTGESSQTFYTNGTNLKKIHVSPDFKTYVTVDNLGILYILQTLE
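Medium: Hepes buffer, pH 7.5 / System: biochemical Apaf-1 apoptosome reconstitution / Measured by: Rh110 fluorescence, excitation 480 nm, emission 540 nm / Times: compound with Apaf-1, dATP, procaspase-3 30 min, then 50 min reaction, room temperature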
Pemphigus Ab inh = blocks pemphigus antibody binding to human desmoglein-3; AID 588358; P32926; hit rate 0.48% among 310,000; binding (percent of control), % at 10 µM; DSG3-coupled beads, scFv-anti-DSG3-GFP binding, flow cytometry; active compounds read low;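 active = binding more than 3 SD below its plate's average and above zero; inconclusive = below that plate limit but binding exactly zero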;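 note: hits lower antibody fragment binding to DSG3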
MEKK2 WT-MEK5 = raises or lowers MEK5 binding to wildtype human MEKK2 PB1 domain; Q9Y2U5; bead flow cytometry, Alexa488-MEK5 binding to MEKK2 WT; actives lie on both sides; binding response (% of control), % at 10 µM; hit rate 1.1% among 290,000; in the data active = binding response below about 67% or above about 130%; inconclusive = no clear call, values can overlap the other calls; inactive = in between
MEKK2 mut-MEK5 = signal of MEK5 binding to mutant human MEKK2 PB1 domain; AID 1530; hit rate 0.35% among 290,000; percent response, % at 10 µM; bead flow cytometry, Alexa488-MEK5 binding to MEKK2 mutant; in the data active = percent response above about 24%, passing the limit was not always enough
MEKK3 PB1 HTS = modulators (inhibitors or enhancers) of MEK5 binding to human MEKK3 PB1 domain. hit rate 1.4% among 290,000. binding response (% of control), % at 10 µM. bead-based flow cytometry, Alexa488-MEK5 binding to MEKK3; actives lie on both sides; 0 = blocked by unlabeled MEK5, 100 = vehicle. AID 1529;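 active = binding response more than 3 SD above or below the average of its plate-row segment, actives on both sides; inconclusive = wells at one plate position flagged as instrument error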;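 note: Alexa488 bead fluorescence after subtracting the streptavidin-only scavenger bead signal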
UBC13 inh = inhibitors of human UBC13 polyubiquitin chain formation; hit rate 0.47% among 330,000; AID 485273; TR-FRET; P61088; inhibition, % at 20 µM; in the data active = inhibition above about 45%, passing the limit was not always enough; inconclusive = no clear call, values can overlap the other calls
MEKK2wt confirm = raises or lowers MEK5 binding to wildtype human MEKK2, retest; bead flow cytometry, Alexa488-MEK5 binding to MEKK2 WT; actives lie on both sides; shares compounds with MEKK3 PB1 HTS; binding response (% of control), % at 10 µM; hit rate 2.4% among 5,900; AID 1892; in the data active = binding response below about 16% or above about 210%; inactive = in between
MEKK2mut-MEK5 = signal of MEK5 binding to mutant human MEKK2, retest; bead flow cytometry, Alexa488-MEK5 binding to MEKK2 mutant; shares compounds with MEKK3 PB1 HTS; hit rate 2% among 5,900; percent response, % at 10 µM; in the data active = percent response mostly above about 71%, no sharp cut-off; inactive = mostly below about 38%;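 note: higher means compound restores mutant binding toward wildtype level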
MEKK3 confirm = MEKK3-MEK5 PB1 inhibition, single concentration confirmation; shares compounds with MEKK3 PB1 HTS; bead flow cytometry, Alexa488-MEK5 binding to MEKK3; active compounds read low; binding response (% of control), % at 10 µM; hit rate 1.8% among 5,900;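 active = binding response below 72% of control, or above a set upper limit, though filed actives all read lower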;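 note: 100% = DMSO only wells and 0% = binding blocked by excess unlabeled MEK5; lower values mean stronger disruption of MEK5 binding to MEKK3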
The depositor's hits bear a star; ? = inconclusive; . = no result shown; [ ] = another dose, or the depositor's remark. Sampled rows, rich in hits. Any-hit rate of the full collection: about 3.2%.

SMILES	Apaf-1 inh	Pemphigus Ab inh	MEKK2 WT-MEK5	MEKK2 mut-MEK5	MEKK3 PB1 HTS	UBC13 inh	MEKK2wt confirm	MEKK2mut-MEK5	MEKK3 confirm
O=C(O)c1[nH]c2ccccc2c1CC(=O)N1CCN(c2ccccc2)CC1	2	103	112	3	132*	-3	103	4	104
CCOC(=O)c1cc(CC)sc1/N=C/C1=C(O)CC(C)(C)CC1=O	13	106	109	1	136*	-4	103	-3	100
Cc1cc(C)cc(NC(=O)Nc2c(Br)cnn2C)c1	1	101	100	2	96	-1	.	.	.
CC(C)CCNC(=O)Cc1csc(-c2ccccc2)n1	-4	99	3.0*[inhibitor]	-46	2.0*[inhibitor]	-10	92	-6	91
Cc1nc(NNC(=O)c2ccc([N+](=O)[O-])cc2)cc(-c2ccccc2)n1	-3	107	.	.	.	-6	.	.	.
CCC(C(=O)NC1CCCC1)N(Cc1ccco1)C(=O)CNS(=O)(=O)c1ccccc1 (stereo unspecified)	-6	100	98	-4	101	-5	.	.	.
COC(=O)N/N=C/c1cc(N=Nc2ccccc2)ccc1O	-9	106	97	0	95	-85	.	.	.
CCCN1CCN(C(=S)Nc2ccc3nc(N4CCN(CC)CC4)cc(C)c3c2)CC1	12	102	123	13	113	-9	.	.	.
Cc1ccc(C(=O)N(CC(=O)NC2CCCC2)c2ccccc2F)s1	.	106	.	.	.	.	.	.	.
COC(=O)C(C(=O)OC)[C@@H]1C=C[C@H](C[N+](=O)[O-])N(C(C)=O)C1	.	94	.	.	.	.	.	.	.
Cc1ccc(C2CCN(C(=S)NC(C)C)C2)cc1 (stereo unspecified)	-4	102	58	-40	48*[inhibitor]	7	99	2	101
Cc1cc(N/N=C/c2cccc(F)c2)nc(NCc2ccccc2)n1	8	109	140*	25	96	9	138	26	106
COc1ccccc1C(=O)N/C(=C\c1ccc(Br)cc1)C(=O)NCCO	7	99	126	6	129*	-10	106	9	106
COc1cc(C2CC(=O)Oc3c(C(CCN4CCCC(C)C4)c4ccc(N(C)C)cc4)c(OC)cc(OC)c32)cc(OC)c1OC (stereo unspecified)	15	108	154*	5	124	29	119	13	105
Cn1c(Cn2cnc([N+](=O)[O-])n2)nnc1SCC(=O)Nc1ccccc1	-2	82	110	1	144*	-6	106	0	105
COc1ccc(S(=O)(=O)N2CCOCC2)cc1NC(=O)CSc1nnc(N)s1	3	108	.	.	.	0	.	.	.
Cc1ccc(OC(=O)c2cccnc2)cc1	-9	121	56*[inhibitor]	-14	57*[inhibitor]	9	102	-1	106
COc1ccc(CNC(=O)CN2CCC(NC(=O)c3cccc(OC)c3)CC2)cc1	.	106	.	.	.	.	.	.	.
Cc1cc(C)c[n+](CC(=O)c2ccc(C)c([N+](=O)[O-])c2)c1	-11	112	108	3	97	-2	.	.	.
COc1ccc(CC(=O)Nc2cc(C)ccn2)cc1	-14	101	56	-15	42*[inhibitor]	-6	89	1	94
O=C(Nc1ccccc1F)c1ccc(-c2cccc([N+](=O)[O-])c2)o1	2	.	102	3	96	0	.	.	.
NS(=O)(=O)c1ccc(CCNCc2cc(Cl)ccc2OCc2ccccc2)cc1	12	98	144*	6	108	17	135	20	106
O=C(O)CCN1C(=O)C2C3CC(C2C1=O)C1C(c2ccccc2)c2sc(=O)[nH]c2SC31 (stereo unspecified)	-2	89	97	2	102	-5	.	.	.
